Data: ChEMBL document CHEMBL4196013, “Ridaifen-F conjugated with cell-penetrating peptides inhibits intracellular proteasome activities and induces drug-resistant cell death” (Eur J Med Chem, 2018)
Calls of active or inactive are those of the source. The rule behind the calls is not given here. Peptide text beside a SMILES is read from it. * marks the point of attachment. X1 = CCC(=C(c1ccc(OCCN2CCCCCC2)cc1)c1ccc(OCCN2CCCCCC2)cc1)c1cccc(C(=O)*)c1

Experiments:
[1] = target: T1, Proteasome Macropain subunit MB1 (Homo sapiens, UniProt P28074); experiment: Inhibition of chymotrypsin-like activity of human 20S proteasome using Suc-LLVY-MCA as substrate measured for 1 hr by fluorescence assay
T1 sequence (P28074 whole entry): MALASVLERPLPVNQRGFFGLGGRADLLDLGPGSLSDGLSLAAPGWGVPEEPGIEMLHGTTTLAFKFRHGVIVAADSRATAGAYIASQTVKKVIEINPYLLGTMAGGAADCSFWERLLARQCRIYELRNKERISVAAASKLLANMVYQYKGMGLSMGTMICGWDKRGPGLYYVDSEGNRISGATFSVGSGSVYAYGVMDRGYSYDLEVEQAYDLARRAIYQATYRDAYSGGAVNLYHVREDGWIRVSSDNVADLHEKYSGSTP
Summary of the method: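 Purified human 20S proteasome with 50 µM fluorogenic substrate in 25 mM HEPES pH 8.0, 0.5 mM EDTA, 0.03% SDS. Inhibitor range 0.1–10 µM, with the table footnote giving 0.5–8 µM. IC₅₀ from inhibition curves; n = 3.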

[2] = target: T1, Proteasome Macropain subunit MB1; experiment: Inhibition of chymotrypsin-like activity of human 26S proteasome using Suc-LLVY-MCA as substrate measured for 1 hr by fluorescence assay
Summary of the method: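 Purified 26S proteasome with 50 µM fluorogenic substrate in 50 mM HEPES pH 7.5, 40 mM KCl, 5 mM MgCl₂, BSA, 0.5 mM ATP, 1 mM DTT. Inhibitor range 0.1–40 µM. AMC fluorescence monitored 1 h at 37 °C. IC₅₀ from inhibition curves; n = 3.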

[3] = target: T1, Proteasome Macropain subunit MB1; experiment: Inhibition of chymotrypsin-like activity of human 26S proteasome using Z-LLE-MCA as substrate measured for 1 hr in presence of ATPgammaS by fluorescence assay
[4] = target: T1, Proteasome Macropain subunit MB1; experiment: Inhibition of chymotrypsin-like activity of 26S proteasome in human KMS11 cells using […] as substrate after 24 to 48 hrs by luminescence-based assay; format: cell-based
Summary of the method: (§1)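 Intracellular proteasome assay. Cells seeded in triplicate at 5 × 10³ cells/well and incubated 24 or 48 h with 0.1–10 µM inhibitor, 0.5% final DMSO. Proteasome-Glo reagent with aminoluciferin-linked peptide substrates lyses the cells; luminescence read after 15 min. IC₅₀ taken from inhibition curves.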

[5] = target: T1, Proteasome Macropain subunit MB1; experiment: Inhibition of chymotrypsin-like activity of 26S proteasome in human RPMI8226 cells using […] as substrate after 24 to 48 hrs by luminescence-based assay; format: cell-based; summary of the method: as §1
KMS-11 [6] = experiment: Cytotoxicity against human KMS11 cells after 24 to 48 hrs by CellTiter-Glo assay; format: functional
Summary of the method: (§2)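 RPMI8226 or KMS-11 cells seeded in triplicate wells at 5 × 10² cells/well and exposed to 0.1–10 µM compound (DMSO) for 24 or 48 h. Survival read as cellular ATP level; Cyt₅₀ derived from concentration–survival curves.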

RPMI-8226 [7] = experiment: Cytotoxicity against human RPMI8226 cells after 24 to 48 hrs by CellTiter-Glo assay; format: functional; summary of the method: as §2
KMS-11 [8] = experiment: Cytotoxicity against human KMS11 cells at 10 uM by CellTiter-Glo assay; format: functional, cell-based; settings: TDE = time-dependent effect
Summary of the method: (§3)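 Cells cultured with each compound at 10 µM, with viability followed over time by ATP assay. Mock-treated cells define 100%; values are means of three independent experiments.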

RPMI-8226 [9] = experiment: Cytotoxicity against human RPMI8226 cells assessed as reduction in cell viability at 10 uM after 2 to 48 hrs by CellTiter-Glo assay; format: functional, cell-based; summary of the method: as §3

Row | Molecule | IC50 [1] [µM] | IC50 [2] [µM] | IC50 [3] [µM] | IC50 [4] [µM] | IC50 [5] [µM] | CC50 (KMS-11 [6]) [µM] | CC50 (RPMI-8226 [7]) [µM] | Activity (KMS-11 [8]) | Activity (RPMI-8226 [9])
1 | CCC(=C(c1ccc(OCCN2CCCCCC2)cc1)c1ccc(OCCN2CCCCCC2)cc1)c1cccc(CNC(=O)CN[C@@H](CCCNC(=N)N)C(=O)N[C@@H](CCCNC(=N)N)C(=O)N[C@@H](CCCNC(=N)N)C(=O)N[C@@H](CCCNC(=N)N)C(=O)N[C@@H](CCCNC(=N)N)C(=O)N[C@@H](CCCNC(=N)N)C(=O)NC(C)=O)c1 | > 8 | > 40 | – | – | – | – | – | – | –
2 | CCC(=C(c1ccc(OCCN2CCCCCC2)cc1)c1ccc(OCCN2CCCCCC2)cc1)c1cccc(C(=O)NCC(=O)N[C@@H](CC(C)C)C(=O)N[C@@H](CC(C)C)C(=O)N[C@H](C(=O)N[C@@H](Cc2ccc(O)cc2)C(N)=O)C(C)C)c1 (X1-GLLVY-NH2) | 0.89 | 26 | – | – | – | – | – | – | –
3 | CCC(=C(c1ccc(OCCN2CCCCCC2)cc1)c1ccc(OCCN2CCCCCC2)cc1)c1cccc(C(=O)NCC(=O)N[C@@H](CC(C)C)C(=O)N[C@@H](CC(C)C)C(=O)N[C@@H](CCC(=O)O)C(N)=O)c1 | 6.1 | 24 | – | – | – | – | – | – | –
4 | CCC(=C(c1ccc(OCCN2CCCCCC2)cc1)c1ccc(OCCN2CCCCCC2)cc1)c1cccc(C(=O)NCC(=O)N[C@@H](CCCNC(=N)N)C(=O)N[C@@H](CCCNC(=N)N)C(=O)N[C@@H](CCCNC(=N)N)C(=O)N[C@@H](CCCNC(=N)N)C(=O)N[C@@H](CCCNC(=N)N)C(=O)N[C@@H](CCCNC(=N)N)C(=O)N[C@@H](CCCNC(=N)N)C(=O)N[C@@H](CCCNC(=N)N)C(N)=O)c1 | > 50 | 5.5 | 2.4 | 6.3 | 5.7 | 7.2 | 4.3 | Tde | Active
5 | Ac-RRRRRRRRG-OH | > 8 | > 40 | – | – | – | – | – | – | –
6 | CCC(=C(c1ccc(OCCN2CCCCCC2)cc1)c1ccc(OCCN2CCCCCC2)cc1)c1cccc(C(=O)NCC(=O)N[C@@H](CCCNC(=N)N)C(=O)N[C@@H](CCCNC(=N)N)C(=O)N[C@@H](CCCNC(=N)N)C(=O)N[C@@H](CCCNC(=N)N)C(N)=O)c1 (X1-GRRRR-NH2) | > 8 | > 40 | – | – | – | – | – | – | –
7 | CCC(=C(c1ccc(OCCN2CCCCCC2)cc1)c1ccc(OCCN2CCCCCC2)cc1)c1cccc(CNC(=O)CN[C@@H](CCCNC(=N)N)C(=O)N[C@@H](CCCNC(=N)N)C(=O)N[C@@H](CCCNC(=N)N)C(=O)N[C@@H](CCCNC(=N)N)C(=O)NC(C)=O)c1 | > 8 | > 40 | – | – | – | – | – | – | –
8 | N=C(N)NCCC[C@H](NC(=O)[C@H](CCCNC(=N)N)NC(=O)[C@H](CCCNC(=N)N)NC(=O)[C@H](CCCNC(=N)N)NC(=O)[C@H](CCCNC(=N)N)NC(=O)[C@H](CCCNC(=N)N)NC(=O)[C@H](CCCNC(=N)N)NC(=O)[C@H](CCCNC(=N)N)NC(=O)CN)C(N)=O | > 8 | > 40 | – | – | – | – | – | – | –
9 | CCC(=C(c1ccc(OCCN2CCCCCC2)cc1)c1ccc(OCCN2CCCCCC2)cc1)c1ccccc1 | 1.02 | > 100 | – | – | 11 | – | 3.6 | Tde | Active
10 | CCC(=C(c1ccc(OCCN2CCCCCC2)cc1)c1ccc(OCCN2CCCCCC2)cc1)c1cccc(C(=O)NCC(=O)N[C@@H](CCCNC(=N)N)C(=O)N[C@@H](CCCNC(=N)N)C(=O)N[C@@H](CCCNC(=N)N)C(=O)N[C@@H](CCCNC(=N)N)C(=O)N[C@@H](CCCNC(=N)N)C(=O)N[C@@H](CCCNC(=N)N)C(N)=O)c1 | > 8 | > 40 | – | – | – | – | – | – | –
11 | CCC(=C(c1ccc(OCCN2CCCCCC2)cc1)c1ccc(OCCN2CCCCCC2)cc1)c1cccc(CNC(=O)CN[C@@H](CC(C)C)C(=O)N[C@@H](CC(C)C)C(=O)N[C@H](C(=O)N[C@@H](Cc2ccc(O)cc2)C(=O)NC(C)=O)C(C)C)c1 | 0.37 | > 40 | – | – | – | – | – | – | –
12 | CCC(=C(c1ccc(OCCN2CCCCCC2)cc1)c1ccc(OCCN2CCCCCC2)cc1)c1cccc(C(=O)NCC(=O)N[C@@H](CC(C)C)C(=O)N[C@@H](CC(C)C)C(=O)N[C@@H](CC(C)C)C(=O)NCC(=O)NCC(=O)NCC(=O)NCC(N)=O)c1 (X1-GLLLGGGG-NH2) | 1.1 | 5 | – | – | – | – | – | – | –
13 | CC[C@]1(O)C[C@@H]2CN(CCc3c([nH]c4ccccc34)[C@@](C(=O)OC)(c3cc4c(cc3OC)N(C)[C@H]3[C@@](O)(C(=O)OC)[C@H](OC(C)=O)[C@]5(CC)C=CCN6CC[C@]43[C@@H]65)C2)C1 [VINBLASTINE] | 4.58 | > 40 | – | – | – | – | – | – | –
14 | CCC(=C(c1ccc(OCCN2CCCCCC2)cc1)c1ccc(OCCN2CCCCCC2)cc1)c1cccc(C(=O)NCC(=O)N[C@@H](CC(C)C)C(=O)N[C@@H](CC(C)C)C(=O)N[C@H](C(=O)N[C@@H](Cc2ccc(O)cc2)C(=O)NCC(=O)NCC(N)=O)C(C)C)c1 (X1-GLLVYGG-NH2) | 0.89 | 9.1 | – | – | – | – | – | – | –
15 | CCC(=C(c1ccc(OCCN2CCCCCC2)cc1)c1ccc(OCCN2CCCCCC2)cc1)c1cccc(C(=O)NCC(=O)N[C@@H](CCCNC(=N)N)C(=O)N[C@@H](CCCNC(=N)N)C(=O)N[C@@H](CCCNC(=N)N)C(=O)N[C@@H](CCCNC(=N)N)C(=O)N[C@@H](CCCNC(=N)N)C(=O)N[C@@H](CCCNC(=N)N)C(=O)N[C@@H](CCCNC(=N)N)C(=O)N[C@@H](CCCNC(=N)N)C(=O)NC(C)=O)c1 | > 40 | 9.4 | 6 | 2.1 | 2.1 | 4.5 | 2.7 | Tde | Active
